Test results from ChEMBL document CHEMBL1143838, “Candida albicans and Candida dubliniensis respond differently to echinocandin antifungal agents in vitro” (2007).
Values after ≈ are worked out from the molar mass of the structure shown. Active and inactive are the calls of the source. No cut-off for these calls is given here. *1 amine or outer side, *2 acyl side, *3 side chain or, on linkers, in order; H or OH if unused. Where a SMILES comes first, the peptide text is derived from it. Bridges are numbered along the chain shown (N, C = ends). [ ]: non-standard residue; d: D form. The star is where a group is joined. pTerphenylCO(4''-OnC5H11) = CCCCCOc1ccc(-c2ccc(-c3ccc(C(=O)*)cc3)cc2)cc1; Orn(4R-OH,5R-OH) = O=C([C@H](C[C@@H](O)[C@@H](O)N[*:3])N[*:1])[*:2]; hTyr(3S-OH,4S-OH) = N[C@H](C(=O)O)[C@H](O)[C@@H](O)c1ccc(O)cc1; Pro(3S-OH,4S-Me) = C[C@H]1CN[C@H](C(=O)O)[C@H]1O; Hyp = O=C(O)[C@@H]1C[C@@H](O)CN1

Experiments:
Candida albicans [1] = assay: Antifungal activity against Candida albicans T26 after 24 hrs by EUCAST test; format: functional
In short: (§1)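 EUCAST broth microdilution with aqueous doubling dilutions of drug. Inoculum grown overnight at 30°C in NGY, then added to MOPS-buffered RPMI 1640 with 2% glucose at an initial 10^5 yeasts/ml. Incubated 35°C for 24 h. MICs taken from triplicate spectrophotometric dose-response data as 50% and 80% growth-reduction endpoints.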

Pichia kudriavzevii = assay: Antifungal activity against Candida krusei ATCC 6258 after 24 hrs by CLSI M27-A test; format: functional; settings: ATCC 6258, 24 h
In short: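 Broth microdilution per CLSI M27-A. Drugs were prepared as aqueous doubling dilutions. Inoculum was grown overnight at 30°C in neopeptone-yeast extract-glucose medium, then added to MOPS-buffered RPMI 1640 at an initial 10^3 yeasts/ml. Plates were incubated at 35°C for 24 h. MIC was read visually as the lowest concentration giving a marked decrease in visible growth.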

Candida dubliniensis [2] = assay: Antifungal activity against Candida dubliniensis 910Aa after 24 hrs by CLSI M27-A test; format: functional
In short: (§2)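 CLSI M27-A broth microdilution with aqueous doubling dilutions of drug. Inoculum grown overnight at 30°C in NGY medium, then added to MOPS-buffered RPMI 1640 at an initial 10^3 yeasts/ml. Incubated 35°C for 24 h. MIC read visually as the lowest concentration giving a marked decrease in visible growth; paradoxical or trailing growth noted.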

Candida dubliniensis [3] = assay: Antifungal activity against Candida dubliniensis Leic875 after 24 hrs by CLSI M27-A test; format: functional
In short: (§3)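 Broth microdilution with echinocandins as aqueous doubling dilutions. Yeasts were grown overnight at 30°C in NGY and seeded at 10^3 yeasts/ml initial concentration in MOPS-buffered RPMI 1640, then incubated at 35°C for 24 h. The MIC was read visually as the lowest concentration giving a marked decrease in visible growth; paradoxical or trailing growth was noted.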

Candida albicans [4] = assay: Antifungal activity against Candida albicans SC5314 after 24 hrs by EUCAST test; format: functional; settings: SC5314, 24 h; in short: as §1
Candida dubliniensis [5] = assay: Antifungal activity against Candida dubliniensis SCSBB417709 after 24 hrs by CLSI M27-A test; format: functional; in short: as §3
Candida dubliniensis [6] = assay: Antifungal activity against Candida dubliniensis SCS59662 after 24 hrs by EUCAST test; format: functional
In short: (§4)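 Yeasts were grown overnight at 30°C in NGY, then inoculated at 10^5 yeasts/ml initial concentration into MOPS-buffered RPMI 1640 with 2% glucose containing aqueous doubling dilutions of drug. Plates were held at 35°C for 24 h. MICs came from triplicate spectrophotometric dose-response data at 50% and 80% growth-reduction endpoints. Trailing meant a >100-fold gap between these endpoints; paradoxical meant regrowth ≥5% above the curve minimum.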

Candida dubliniensis [7] = assay: Antifungal activity against Candida dubliniensis ANSA 23a after 24 hrs by CLSI M27-A test; format: functional, organism-based; in short: as §3
Candida dubliniensis [8] = assay: Antifungal activity against Candida dubliniensis J930936 after 24 hrs by CLSI M27-A test; format: functional; in short: as §3
Candida dubliniensis [9] = assay: Antifungal activity against Candida dubliniensis IK after 24 hrs by EUCAST test; format: functional; in short: as §4
Candida dubliniensis [10] = assay: Antifungal activity against Candida dubliniensis 75/043 after 24 hrs by CLSI M27-A test; format: functional; in short: as §2
Candida albicans [11] = assay: Antifungal activity against Candida albicans T28 after 24 hrs by EUCAST test; format: functional; in short: as §1
Candida dubliniensis [12] = assay: Antifungal activity against Candida dubliniensis 81/060 after 24 hrs by CLSI M27-A test; format: functional, organism-based; in short: as §2
Candida albicans [13] = assay: Antifungal activity against Candida albicans SCS67023C after 24 hrs by EUCAST test; format: functional; in short: as §1
Candida albicans [14] = assay: Antifungal activity against Candida albicans T26 after 24 hrs by CLSI M27-A test; format: functional; in short: as §2
Candida dubliniensis [15] = assay: Antifungal activity against Candida dubliniensis AMCC after 24 hrs by CLSI M27-A test; format: functional; in short: as §2
Candida albicans [16] = assay: Antifungal activity against Candida albicans SCS140136P after 24 hrs by EUCAST test; format: functional; in short: as §1
Candida dubliniensis [17] = assay: Antifungal activity against Candida dubliniensis FS after 24 hrs by EUCAST test; format: functional; in short: as §4
Candida albicans [18] = assay: Antifungal activity against Candida albicans NR4 after 24 hrs by CLSI M27-A test; format: functional; in short: as §2
Candida albicans [19] = assay: Antifungal activity against Candida albicans JIMS101103 after 24 hrs by EUCAST test; format: functional; in short: as §1
Candida dubliniensis [20] = assay: Antifungal activity against Candida dubliniensis Leic875 after 24 hrs by EUCAST test; format: functional; in short: as §4
Candida albicans [21] = assay: Antifungal activity against Candida albicans Y109 after 24 hrs by CLSI M27-A test; format: functional; in short: as §2
Candida albicans [22] = assay: Antifungal activity against Candida albicans T32 after 24 hrs by EUCAST test; format: functional; in short: as §1
Candida albicans [23] = assay: Antifungal activity against Candida albicans B06-341 after 24 hrs by CLSI M27-A test; format: functional; in short: as §2
Candida dubliniensis [24] = assay: Antifungal activity against Candida dubliniensis SCS65875C after 24 hrs by CLSI M27-A test; format: functional; in short: as §3
Candida dubliniensis [25] = assay: Antifungal activity against Candida dubliniensis SCS59662 after 24 hrs by CLSI M27-A test; format: functional; in short: as §3
Candida dubliniensis [26] = assay: Antifungal activity against Candida dubliniensis SCS17154969-2 after 24 hrs by CLSI M27-A test; format: functional; in short: as §3
Candida albicans [27] = assay: Antifungal activity against Candida albicans JIMS101103 after 24 hrs by CLSI M27-A test; format: functional, organism-based; in short: as §2
Candida albicans [28] = assay: Antifungal activity against Candida albicans CAI4RI after 24 hrs by EUCAST test; format: functional; in short: as §1
Candida dubliniensis [29] = assay: Antifungal activity against Candida dubliniensis 81/060 after 24 hrs by EUCAST test; format: functional; in short: as §1
Candida albicans [30] = assay: Antifungal activity against Candida albicans B06-341 after 24 hrs by EUCAST test; format: functional; in short: as §1
Candida albicans [31] = assay: Antifungal activity against Candida albicans AM2003/0083 after 24 hrs by EUCAST test; format: functional; in short: as §1
Candida albicans [32] = assay: Antifungal activity against Candida albicans NR2 after 24 hrs by EUCAST test; format: functional; in short: as §1
Candida albicans [33] = assay: Antifungal activity against Candida albicans SC5314 after 24 hrs by CLSI M27-A test; format: functional; settings: SC5314, 24 h; in short: as §2
Candida dubliniensis [34] = assay: Antifungal activity against Candida dubliniensis 910Aa after 24 hrs by EUCAST test; format: functional; in short: as §1
Candida dubliniensis [35] = assay: Antifungal activity against Candida dubliniensis 90/033 after 24 hrs by CLSI M27-A test; format: functional; in short: as §2
Candida dubliniensis [36] = assay: Antifungal activity against Candida dubliniensis J931021 after 24 hrs by EUCAST test; format: functional; in short: as §4
Candida albicans [37] = assay: Antifungal activity against Candida albicans T25 after 24 hrs by EUCAST test; format: functional; in short: as §1
Candida albicans [38] = assay: Antifungal activity against Candida albicans NCPF6525 after 24 hrs by EUCAST test; format: functional; in short: as §1

In the case of `CCCCCOc1ccc(-c2ccc(-c3ccc(C(=O)N[C@H]4C[C@@H](O)[C@@H](O)NC(=O)[C@@H]5[C@@H](O)[C@@H](C)CN5C(=O)[C@H]([C@@H](C)O)NC(=O)[C@H]([C@H](O)[C@@H](O)c5ccc(O)cc5)NC(=O)[C@@H]5C[C@@H](O)CN5C(=O)[C@H]([C@@H](C)O)NC4=O)cc3)cc2)cc1` [ANIDULAFUNGIN] ({pTerphenylCO(4''-OnC5H11)}-[Orn(4R-OH,5R-OH)]T[Hyp][hTyr(3S-OH,4S-OH)]T[Pro(3S-OH,4S-Me)]; lactam 1-C), the MIC50 (Candida albicans [1]) is reported as 0.5 µg/mL (≈ 0.438 µM), the MIC50 (Pichia kudriavzevii) is reported as 0.13 µg/mL (≈ 0.114 µM) and the MIC50 (Candida dubliniensis [2]) is reported as at most 0.032 µg/mL. For the same compound, the MIC50 (Candida dubliniensis [3]) was at most 0.032 µg/mL, the MIC50 (Candida albicans [4]) was at most 0.032 µg/mL and the MIC50 (Candida dubliniensis [5]) was at most 0.032 µg/mL. The MIC50 (Candida dubliniensis [6]) was at most 0.032 µg/mL, the Activity (Candida dubliniensis [7]) was “Active” and the MIC50 (Candida dubliniensis [8]) was at most 0.032 µg/mL. For the same compound, the MIC50 (Candida dubliniensis [9]) was at most 0.032 µg/mL, the MIC50 (Candida dubliniensis [10]) was at most 0.032 µg/mL and the MIC50 (Candida albicans [11]) was at most 0.032 µg/mL. For the same compound, the Activity (Candida dubliniensis [12]) was “Active”, the MIC50 (Candida albicans [13]) was at most 0.032 µg/mL and the MIC50 (Candida albicans [14]) was 1 µg/mL (≈ 0.877 µM). It also gave an MIC50 (Candida dubliniensis [15]) of at most 0.032 µg/mL, an MIC50 (Candida albicans [16]) of at most 0.032 µg/mL and an MIC50 (Candida dubliniensis [17]) of 4 µg/mL (≈ 3.51 µM). For the same compound, the MIC50 (Candida albicans [18]) was 0.25 µg/mL (≈ 0.219 µM), the MIC50 (Candida albicans [19]) was at most 0.032 µg/mL and the MIC50 (Candida dubliniensis [20]) was at most 0.032 µg/mL. The MIC50 (Candida albicans [21]) was 0.25 µg/mL (≈ 0.219 µM), the MIC50 (Candida albicans [22]) was at most 0.032 µg/mL and the MIC50 (Candida albicans [23]) was 0.13 µg/mL (≈ 0.114 µM). For the same compound, the MIC50 (Candida dubliniensis [24]) was at most 0.032 µg/mL, the MIC50 (Candida dubliniensis [25]) was at most 0.032 µg/mL and the MIC50 (Candida dubliniensis [26]) was at most 0.032 µg/mL. The Activity (Candida albicans [27]) was “Active”, the MIC50 (Candida albicans [28]) was 0.25 µg/mL (≈ 0.219 µM) and the MIC50 (Candida dubliniensis [29]) was at most 0.032 µg/mL. For the same compound, the MIC50 (Candida albicans [30]) was 0.13 µg/mL (≈ 0.114 µM), the MIC50 (Candida albicans [31]) was at most 0.032 µg/mL and the MIC50 (Candida albicans [32]) was 0.25 µg/mL (≈ 0.219 µM). It also gave an MIC50 (Candida albicans [33]) of at most 0.032 µg/mL, an MIC50 (Candida dubliniensis [34]) of at most 0.032 µg/mL and an MIC50 (Candida dubliniensis [35]) of at most 0.032 µg/mL. The MIC50 (Candida dubliniensis [36]) was 16 µg/mL (≈ 14 µM), the MIC50 (Candida albicans [37]) was 0.5 µg/mL (≈ 0.438 µM) and the MIC50 (Candida albicans [38]) was 0.25 µg/mL (≈ 0.219 µM).
